Experimental findings from ChEMBL document CHEMBL1124663, “Design, synthesis, antineoplastic activity, and chemical properties of bis(carbamate) derivatives of 4,5-bis(hydroxymethyl)imidazole” (J Med Chem, 1989) are described below.

For data set [1], the system named is Mus musculus. The experiment in a line: Body Weight Difference (BWD) of test animals administered with 100 mg/kg compound is determined on day 5 for P388 tumor cells. The data set is classed as functional. In a few lines:
(§1)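 P388 leukaemia: about 10^6 cells in ascitic fluid inoculated ip on day 0 (CD2F1 mice). Compound given ip in normal saline as a freshly prepared solution or suspension, once daily on days 1–5. Treated-minus-control body weight difference in g, taken as day 5 minus day 1 weight. Groups of six.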

The test system of data set [2] is Mus musculus. The experiment in a line: Body Weight Difference (BWD) of test animals administered with 200 mg/kg compound is determined on day 5 for P388 tumor cells. It is filed as functional. In a few lines:
as §1

The test system of data set [3] is Mus musculus. In words: Body Weight Difference (BWD) of test animals administered with 25 mg/kg compound is determined on day 5 for P388 tumor cells. The data set is classed as functional. In a few lines:
as §1

Data set [4] relates to Mus musculus. The experiment in a line: Body Weight Difference (BWD) of test animals administered with 400 mg/kg compound is determined on day 5 for P388 tumor cells. The data set is classed as functional. In a few lines: as §1
For data set [5], the system named is Mus musculus. The experiment in a line: Body Weight Difference (BWD) of test animals administered with 50 mg/kg compound is determined on day 5 for P388 tumor cells. The data set is classed as functional. In a few lines: as §1
Data set [6] concerns Mus musculus. In words: Ability of 12.5 mg/kg of compound to kill tumor cells in mice is expressed as the log of the tumor cell population at the onset of treatment minus the log of the tumor cell population at the end of treatment. The data set is classed as functional.
The subject of data set [7] is Mus musculus. In words: Toxicity day evaluation was carried out on day 5 for animal dosed with 100 mg/kg compound; 6/6. The data set is classed as organism-based. Details: dose 100 mg/kg. As to conditions: in vivo.
Data set [8] deals with Mus musculus. The experiment in a line: Toxicity day evaluation was carried out on day 5 for animal dosed with 200 mg/kg compound; 6/6. More on the design: dose 200 mg/kg. The note with it: in vivo. The data set is classed as organism-based.
The subject of data set [9] is Mus musculus. In words: Toxicity day evaluation was carried out on day 5 for animal dosed with 400 mg/kg compound; 6/6. The note with it: in vivo. It is filed as organism-based. Details: dose 400 mg/kg.
Data set [10] concerns Mus musculus. In words: Toxicity day evaluation was carried out on day 5 for animal dosed with 50 mg/kg compound; 6/6. The data set is classed as organism-based. Details: dose 50 mg/kg. As to conditions: in vivo.
Data set [11] relates to Mus musculus. In words: Ability of 25 mg/kg of compound to kill tumor cells in mice is expressed as the log of the tumor cell population at the onset of treatment minus the log of the tumor cell population at the end of treatment. The data set is classed as functional.
Data set [12] deals with Mus musculus. In words: The percent of the median survival time of test mice compared to control mice is determined for mice administered with 400 mg/kg compound. The data set is classed as functional.
Data set [13] has as its system Mus musculus. In words: Ability of 50 mg/kg of compound to kill tumor cells in mice is expressed as the log of the tumor cell population at the onset of treatment minus the log of the tumor cell population at the end of treatment. The data set is classed as functional.
For data set [14], the system named is Mus musculus. In words: Toxicity day evaluation was carried out on day 5 for animal dosed with 25 mg/kg compound; 6/6. Details: dose 25 mg/kg. The data set is classed as organism-based. The note with it: in vivo.
Data set [15] relates to Mus musculus. In words: Toxicity day evaluation was carried out on day 5 for animal dosed with 12.5 mg/kg compound; 6/6. The data set is classed as organism-based. Details: dose 12.5 mg/kg. The note with it: in vivo.
In data set [16] the test system is Mus musculus. The experiment in a line: Body Weight Difference (BWD) of test animals administered with 12.5 mg/kg compound is determined on day 5 for P388 tumor cells. It is filed as functional. In a few lines: as §1
The subject of data set [17] is Mus musculus. In words: The percent of the median survival time of test mice compared to control mice is determined for mice administered with 50 mg/kg compound. The data set is classed as functional.
The subject of data set [18] is Mus musculus. The experiment in a line: Ability of 200 mg/kg of compound to kill tumor cells in mice is expressed as the log of the tumor cell population at the onset of treatment minus the log of the tumor cell population at the end of treatment. The data set is classed as functional.
The test system of data set [19] is Mus musculus. In words: Ability of 400 mg/kg of compound to kill tumor cells in mice is expressed as the log of the tumor cell population at the onset of treatment minus the log of the tumor cell population at the end of treatment. It is filed as functional.
Data set [20] concerns Mus musculus. In words: Ability of 100 mg/kg of compound to kill tumor cells in mice is expressed as the log of the tumor cell population at the onset of treatment minus the log of the tumor cell population at the end of treatment. The data set is classed as functional.
In data set [21] the test system is Mus musculus. The experiment in a line: Toxicity day evaluation was carried out on day 5 for animal dosed with 100 mg/kg compound; 5/5. It is filed as organism-based. More on the design: dose 100 mg/kg. As to conditions: in vivo.
For data set [22], the system named is Mus musculus. In words: Toxicity day evaluation was carried out on day 5 for animal dosed with 200 mg/kg compound; 5/5. The data set is classed as organism-based. More on the design: dose 200 mg/kg. The note with it: in vivo.
For data set [23], the system named is Mus musculus. The experiment in a line: Toxicity day evaluation was carried out on day 5 for animal dosed with 400 mg/kg compound; 4/5. The data set is classed as organism-based. Details: dose 400 mg/kg. As to conditions: in vivo.
Data set [24] relates to Mus musculus. The experiment in a line: Toxicity day evaluation was carried out on day 5 for animal dosed with 50 mg/kg compound; 5/5. It is filed as organism-based. Details: dose 50 mg/kg. The note with it: in vivo.
Data set [25] deals with Mus musculus. In words: Ability of 50 mg/kg of compound to kill tumor cells in mice is expressed as the log of the tumor cell population at the onset of treatment minus the log of the tumor cell population at the end of treatment. The data set is classed as functional.
For data set [26], the system named is Mus musculus. The experiment in a line: Body Weight Difference (BWD) of test animals with P388 administered with 200 mg/kg compound is determined. The data set is classed as functional. In a few lines: as §1
For data set [27], the system named is Mus musculus. In words: Body Weight Difference (BWD) of test animals with P388 administered with 25 mg/kg compound is determined. The data set is classed as functional. In a few lines: as §1
Data set [28] deals with Mus musculus. The experiment in a line: Body Weight Difference (BWD) of test animals with P388 administered with 400 mg/kg compound is determined. It is filed as functional. In a few lines:
as §1

Data set [29] concerns Mus musculus. In words: Body Weight Difference (BWD) of test animals with P388 administered with 50 mg/kg compound is determined. It is filed as functional. In a few lines: as §1
Data set [30] deals with Mus musculus. In words: Body Weight Difference (BWD) of test animals administered with 100 mg/kg compound is determined. It is filed as functional.
Data set [31] relates to Mus musculus. The experiment in a line: Toxicity day evaluation was carried out on day 5 for animal dosed with 100 mg/kg compound. Number of animals in initial test groups were 6. It is filed as organism-based. Details: dose 100 mg/kg. The note with it: in vivo.
In data set [32] the test system is Mus musculus. The experiment in a line: Toxicity day evaluation was carried out on day 5 for animal dosed with 200 mg/kg compound. Number of animals in initial test groups were 6. It is filed as organism-based. Details: dose 200 mg/kg. As to conditions: in vivo.
The subject of data set [33] is Mus musculus. The experiment in a line: Toxicity day evaluation was carried out on day 5 for animal dosed with 25 mg/kg compound. Number of animals in initial test groups were 6. Details: dose 25 mg/kg. As to conditions: in vivo. It is filed as organism-based.
Data set [34] relates to Mus musculus. The experiment in a line: Toxicity day evaluation was carried out on day 5 for animal dosed with 400 mg/kg compound. Number of animals in initial test groups were 6. As to conditions: in vivo. More on the design: dose 400 mg/kg. It is filed as organism-based.
Data set [35] deals with Mus musculus. The experiment in a line: Toxicity day evaluation was carried out on day 5 for animal dosed with 50 mg/kg compound. Number of animals in initial test groups were 6. The data set is classed as organism-based. Details: dose 50 mg/kg. As to conditions: in vivo.
In data set [36] the test system is Mus musculus. The experiment in a line: Ability of 50 mg/kg of compound to kill P388 tumor cells in mice is expressed as the log of the tumor cell population at the onset of treatment minus the log of the tumor cell population at the end of treatment. It is filed as functional. In a few lines:
(§2)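 P388 leukemia, 10^6 cells implanted ip on day 0. Drug given ip daily on days 1-5 as a saline suspension freshly prepared before injection. Log cell kill is computed from survival, with % T/C taken as median survival time of treated versus control mice.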

In data set [37] the test system is Mus musculus. In words: Ability of 25 mg/kg of compound to kill P388 tumor cells in mice is expressed as the log of the tumor cell population at the onset of treatment minus the log of the tumor cell population at the end of treatment. It is filed as functional. In a few lines:
as §2

Data set [38] deals with Mus musculus. In words: The percent of the median survival time of test mice compared to control mice is determined for mice administered with 25 mg/kg compound. The data set is classed as functional.

What is called T/C is the result in the treated group divided by that in the control group, in per cent. On to `CSc1nc(COC(=O)NC(C)C)c(COC(=O)NC(C)C)n1C`, for which the BWD with Mus musculus [1] is given as -1.2 g; in the data set with Mus musculus [2] it was -1.8 g; in the data set on Mus musculus [3], 0.4 g; with Mus musculus [4], -3.4 g; with Mus musculus [5] it was 0 g; with Mus musculus [16], 2.6 g. Further, the figures for the KE with Mus musculus [6], in the data set with Mus musculus [11] and with Mus musculus [13] were -1.4, -0.91 and -0.56, respectively. The “Survivors / animals tested” value in the data set with Mus musculus [7], in the data set with Mus musculus [8], in the data set on Mus musculus [9], in the data set on Mus musculus [10], in the data set on Mus musculus [14] and in the data set with Mus musculus [15] was 6 in each case. In addition, the figures for the T/C in the data set with Mus musculus [12] and in the data set on Mus musculus [17] were 70% and 130%, respectively.
Regarding `CNC(=O)OCc1nc(SC)n(Cc2ccccc2)c1COC(=O)NC`, the BWD in the data set on Mus musculus [1] is 0.4 g; in the data set with Mus musculus [2], -0.4 g; in the data set on Mus musculus [4], -1.2 g; in the data set on Mus musculus [5], 0.9 g. The KE in the data set with Mus musculus [18] was -0.44; in the data set with Mus musculus [19], -0.71. Besides, the “Survivors / animals tested” value in the data set on Mus musculus [7], with Mus musculus [8], in the data set on Mus musculus [9] and with Mus musculus [10] was 6 each time.
For `CNC(=O)OCc1nc(SC)n(-c2ccccc2)c1COC(=O)NC`, the BWD in the data set with Mus musculus [1] is given as -1.6 g; in the data set with Mus musculus [2], -3 g; in the data set with Mus musculus [4] it was -5.2 g; with Mus musculus [5] it was -1.4 g. In addition, the KE in the data set with Mus musculus [20] amounted to 0.17; with Mus musculus [25] it was 0.6. Further, the “Survivors / animals tested” value in the data set on Mus musculus [21] is reported as 5; in the data set on Mus musculus [22], 5; in the data set on Mus musculus [23] it was 4; in the data set with Mus musculus [24], 5.
With `COc1nc(COC(=O)NC(C)C)c(COC(=O)NC(C)C)n1C`, the BWD is listed as -2.6 g in the data set with Mus musculus [26]; -0.1 g in the data set with Mus musculus [27]; -4.2 g in the data set with Mus musculus [28]; -1 g with Mus musculus [29]; -2.1 g with Mus musculus [30]. Further, the “Survivors / animals tested” value in the data set on Mus musculus [31], in the data set on Mus musculus [32], in the data set on Mus musculus [33], in the data set with Mus musculus [34] and in the data set with Mus musculus [35] was 6 throughout. For the same compound, the KE in the data set on Mus musculus [36] is given as 0.54; with Mus musculus [37], -0.6. The T/C in the data set on Mus musculus [38] worked out at 130%.
